Laboratory results taken from PMC8785363 (Leukemia, 2019).

How the values were obtained:
[1] = tested on: B cells from healthy donors; experiment: Toxicity toward B cells from healthy donors; assay type: cell-based, human; conditions: n=3
[2] = tested on: Human serum protein; experiment: Human serum protein binding; assay type: in vitro ADME; conditions: 22 h incubation with the serum, mean ± SD, triplicate
[3] = tested on: T cells from healthy donors; experiment: Toxicity toward T cells from healthy donors; assay type: cell-based, human; conditions: n=3
[4] = tested on: Bcl-XL; experiment: Immunoblot of Bcl-XL protein level in CLL cells; assay type: cell-based, human
In short: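 Primary CLL cells from patients (informed consent) exposed to test compound, then immunoblotted for Bcl-XL alongside Mcl-1, Bcl-2 and PARP. Cleaved PARP served as the apoptosis marker. Three CLL patient samples were run, and one representative blot is shown.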

[5] = tested on: primary CLL cells; experiment: Mitochondrial outer membrane permeabilization; assay type: cell-based, human; conditions: read-out: IC50 for MOMP induction; 24 h, DiOC6(3) staining; mean ± SD in 15 CLL samples
[6] = tested on: Bcl-2; experiment: Immunoblot of Bcl-2 protein level in CLL cells; assay type: cell-based, human; conditions: 24 h
[7] = tested on: FBS protein; experiment: FBS protein binding; assay type: in vitro ADME, bovine; conditions: 22 h incubation with the serum; mean ± SD, triplicate
[8] = tested on: primary CLL cells; experiment: Induction of apoptosis / cell death in primary CLL cells; assay type: cell-based, human
[9] = tested on: Mcl-1; experiment: Immunoblot of Mcl-1 protein level in CLL cells; assay type: cell-based, human; conditions: 24 h
[10] = tested on: primary CLL cells; experiment: Protein synthesis by [3H]leucine incorporation in primary CLL cells; assay type: cell-based, human; conditions: primary CLL samples, 4 h after exposure
[11] = human serum and fetal bovine serum; cited from earlier work
[12] = Human serum protein binding; assay type: in vitro ADME; conditions: human
[13] = FBS protein binding; assay type: in vitro ADME, bovine; conditions: bovine

CC(/C=C/C(C)=C/[C@@H]1Cc2nc(cs2)CC[C@@H](N)CC(=O)O[C@@H](C)C/C(C)=C/C=C\C(=O)O1)=C\CN(C)C [Compound 3, des-methyl PatA]
toxicity to normal B cells compared with CLL cells / PatA [1]: significantly lower toxicity
Human serum protein binding (%) Fraction Bound [2]: 86.7 ± 4.7%
Human serum protein binding (%) Recovery [2]: 54.0 ± 2.6%
toxicity to normal T cells compared with CLL cells / PatA [3]: significantly lower toxicity

CC(/C=C/C(C)=C/[C@@H]1Cc2nc(cs2)CCCCC(=O)O[C@@H](C)C/C(C)=C/C=C\C(=O)O1)=C\CN(C)C [DMDA PatA (2), des-methyl, des-amino PatA]
effect on Bcl-XL expression [4]: without affecting the expression
Human serum protein binding (%) Fraction Bound [2]: 99.6 ± 0.1%
Human serum protein binding (%) Recovery [2]: 38.1 ± 7.5%
Human serum protein binding (%) Fraction Bound ([2]; listed as DMDAPatA): 99.7%
Human serum protein binding (%) Recovery ([2]; listed as DMDAPatA): 31.4%
IC50 [5]: 4.92 ± 1.4 µM
effect on Bcl-2 expression [6]: without affecting the expression
FBS protein binding (%) Fraction Bound [7]: 99.1 ± 0.1%
FBS protein binding (%) Recovery [7]: 78.3 ± 2.7%
times less potent than PatA ([8]; CLL cells in media with 10% autologous patient plasma): about 30 times
IC50 ([8]; read-out: IC50 in one sample with 19% del11q, single CLL sample with 19% del11q): 4.32 µM
effect on Mcl-1 protein level [9]: reduced levels
inhibition of protein synthesis ([3H]leucine incorporation) [10]: inhibited protein synthesis
stability in human serum compared with fetal bovine serum [11]: similar

CC(/C=C/C(C)=C/[C@@H]1Cc2nc(cs2)[C@@H](C)C[C@@H](N)CC(=O)O[C@@H](C)C/C(C)=C/C=C\C(=O)O1)=C\CN(C)C [PatA (1), Pateamine A, reference compound]
recovery at 22 h [12]: 80.4 ± 12.8%
fraction unbound at 22 h ([12]; serum): 0.026
recovery at 22 h ([13]; FBS protein binding (%) Recovery, 22 h incubation with the serum, mean ± SD, triplicate): 86.2%
fraction unbound at 22 h ([13]; serum): 0.013
FBS protein binding (%) Recovery [7]: 86.3 ± 4.3%
IC50 ([8]; Homo sapiens, CLL cell, 24 h, read-out: IC50, μM 10% FBS): 0.13 ± 0.08 µM
IC50 ([8]; Homo sapiens, CLL cell, 24 h, read-out: IC50, μM 10% Plasma): 0.12 ± 0.09 µM
